Consider three molecules from ChEMBL document CHEMBL1137737, “Synthesis, antimicrobial and cytotoxic activities of 1,3,4-oxadiazoles, 1,3,4-thiadiazoles and 1,2,4-triazoles” (Eur J Med Chem, 2009).

Holding throughout (assay type): functional
The subject of assay [1] is Staphylococcus aureus. Nature of the assay: Antibacterial activity against Staphylococcus aureus NCIM 5021 at 100 ug/disk after 24 hrs by agar disc-diffusion method. Particulars: NCIM 5021, 24 h, read-out: DIZ. In short, it runs like this:
(§1)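 Sterile 6 mm filter-paper discs are soaked in compound solution in DMSO and placed on nutrient agar plates already inoculated with each organism. Plates are incubated at 37 °C. The diameter of the growth-inhibition zone is read after 24 h for bacteria and after 48 h for fungi.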
(Agar diffusion results depend on both activity and mobility in agar.)

The test system of assay [2] is Bacillus subtilis. Briefly: Antibacterial activity against Bacillus subtilis NCIM 2063 at 100 ug/disk after 24 hrs by agar disc-diffusion method. The following applies: NCIM 2063, 24 h, read-out: DIZ. In short, it runs like this:
as §1

Assay [3] has as its system Klebsiella pneumoniae. Briefly: Antibacterial activity against Klebsiella pneumoniae NCIM 2957 at 100 ug/disk after 24 hrs by agar disc-diffusion method. The following applies: NCIM 2957, 24 h, read-out: DIZ. In short, it runs like this: as §1
In assay [4] the test system is Proteus vulgaris. Briefly: Antibacterial activity against Proteus vulgaris NCIM 2027 at 100 ug/disk after 24 hrs by agar disc-diffusion method. The following applies: NCIM 2027, 24 h, read-out: DIZ. In short, it runs like this: as §1
Assay [5] concerns Fusarium solani. Briefly: Antifungal activity against Fusarium solani NCIM 1330 at 100 ug/disk after 48 hrs by agar disc-diffusion method. Particulars: NCIM 1330, 48 h, read-out: DIZ. In short, it runs like this: as §1
The subject of assay [6] is Curvularia lunata. Nature of the assay: Antifungal activity against Curvularia lunata NCIM 716 at 100 ug/disk after 48 hrs by agar disc-diffusion method. Particulars: NCIM 716, 48 h, read-out: DIZ. In short, it runs like this: as §1
For assay [7], the system named is Aspergillus niger. Briefly: Antifungal activity against Aspergillus niger NCIM 596 at 100 ug/disk after 48 hrs by agar disc-diffusion method. Particulars: NCIM 596, 48 h, read-out: DIZ. A digest of the protocol: as §1
Assay [8] deals with Staphylococcus aureus. Nature of the assay: Antibacterial activity against Staphylococcus aureus NCIM 5021 at 200 ug/disk after 24 hrs by agar disc-diffusion method. The following applies: NCIM 5021, 24 h, read-out: DIZ. A digest of the protocol:
as §1

Assay [9] has as its system Bacillus subtilis. Nature of the assay: Antibacterial activity against Bacillus subtilis NCIM 2063 at 200 ug/disk after 24 hrs by agar disc-diffusion method. The following applies: NCIM 2063, 24 h, read-out: DIZ. In short, it runs like this: as §1
Assay [10] concerns Klebsiella pneumoniae. Nature of the assay: Antibacterial activity against Klebsiella pneumoniae NCIM 2957 at 200 ug/disk after 24 hrs by agar disc-diffusion method. The following applies: NCIM 2957, 24 h, read-out: DIZ. In short, it runs like this:
as §1

Assay [11] deals with Proteus vulgaris. Nature of the assay: Antibacterial activity against Proteus vulgaris NCIM 2027 at 200 ug/disk after 24 hrs by agar disc-diffusion method. The following applies: NCIM 2027, 24 h, read-out: DIZ. A digest of the protocol: as §1
Assay [12] deals with Fusarium solani. Briefly: Antifungal activity against Fusarium solani NCIM 1330 at 200 ug/disk after 48 hrs by agar disc-diffusion method. Particulars: NCIM 1330, 48 h, read-out: DIZ. A digest of the protocol: as §1
The subject of assay [13] is Curvularia lunata. Nature of the assay: Antifungal activity against Curvularia lunata NCIM 716 at 200 ug/disk after 48 hrs by agar disc-diffusion method. The following applies: NCIM 716, 48 h, read-out: DIZ. A digest of the protocol: as §1
In assay [14] the test system is Aspergillus niger. Nature of the assay: Antifungal activity against Aspergillus niger NCIM 596 at 200 ug/disk after 48 hrs by agar disc-diffusion method. The following applies: NCIM 596, 48 h, read-out: DIZ. A digest of the protocol:
as §1

Assay [15] deals with Staphylococcus aureus. Briefly: Antibacterial activity against Staphylococcus aureus NCIM 5021 after 24 hrs by microdilution susceptibility method. Particulars: NCIM 5021, 24 h. In short, it runs like this: (§2)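 This is a microdilution susceptibility test. Organism suspensions are inoculated into wells holding the dilution series, then incubated at 36 °C for 24 h (bacteria) or 48 h (fungi). MIC is the lowest concentration giving no turbidity, i.e. complete inhibition of visible growth.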

Assay [16] deals with Bacillus subtilis. Briefly: Antibacterial activity against Bacillus subtilis NCIM 2063 after 24 hrs by microdilution susceptibility method. The following applies: NCIM 2063, 24 h. In short, it runs like this:
as §2
Background: In broth dilution the organism is exposed to a series of concentrations in liquid medium.

In assay [17] the test system is Fusarium solani. Briefly: Antifungal activity against Fusarium solani NCIM 1330 after 48 hrs by microdilution susceptibility method. The following applies: NCIM 1330, 48 h. In short, it runs like this:
as §2

Assay [18] relates to Curvularia lunata. Nature of the assay: Antifungal activity against Curvularia lunata NCIM 716 after 48 hrs by microdilution susceptibility method. The following applies: NCIM 716, 48 h. A digest of the protocol: as §2
The test system of assay [19] is Aspergillus niger. Nature of the assay: Antifungal activity against Aspergillus niger NCIM 596 after 48 hrs by microdilution susceptibility method. Particulars: NCIM 596, 48 h. In short, it runs like this:
as §2

In assay [20] the test system is A549. Nature of the assay: Cytotoxicity against human A549 cells at 250 uM by MTT assay relative to control. A digest of the protocol:
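A549 lung adenocarcinoma cells are grown in DMEM with 10% FBS and penicillin–streptomycin. Compounds come from a 10 mM DMSO stock, are diluted in medium, and are added 2–4 h after plating. Viability is (treated − background)/(untreated − background) × 100, with a DMSO vehicle control. The experiment was run in duplicate with triplicate readings.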
On the technique in general: Tetrazolium dyes change colour on reduction, which living cells bring about.

For assay [21], the system named is A549. Briefly: Cytotoxicity against human A549 cells at 250 uM by MTT assay in presence of 0.2% fetal bovine serum. In short, it runs like this: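 MTT viability assay on A549 cells as for the other cytotoxicity lines, but with 0.2% serum in the medium in place of 10% FBS. Compounds are diluted in medium from a 10 mM DMSO stock and exposure lasts 48 h.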
Assay [22] has as its system Klebsiella pneumoniae. Briefly: Antibacterial activity against Klebsiella pneumoniae NCIM 2957 after 24 hrs by microdilution susceptibility method. The following applies: NCIM 2957, 24 h. A digest of the protocol:
as §2

Assay [23] concerns Proteus vulgaris. Briefly: Antibacterial activity against Proteus vulgaris NCIM 2027 after 24 hrs by microdilution susceptibility method. The following applies: NCIM 2027, 24 h. In short, it runs like this: as §2

Values after ≈ are worked out from the molar mass of the structure shown.

A word on the MIC: it is the least concentration at which growth counts as inhibited. A low value points to a more susceptible organism.

In the case of `O=S(=O)(Cc1ccc(Cl)cc1)Cc1nnc(-c2ccccc2Cl)o1`, the zone of inhibition at 100 µg/disc with Staphylococcus aureus [1] came to 20 mm; with Bacillus subtilis [2], 19 mm; in the assay on Klebsiella pneumoniae [3] it was 17 mm; in the assay on Proteus vulgaris [4] it was 15 mm; in the assay with Fusarium solani [5], 18 mm; with Curvularia lunata [6], 16 mm. For the same molecule, the zone of inhibition at 100 µg/disc in the assay with Aspergillus niger [7] stood at 17 mm. Also, the zone of inhibition at 200 µg/disc with Staphylococcus aureus [8] was determined as 23 mm; in the assay with Bacillus subtilis [9], 21 mm; in the assay with Klebsiella pneumoniae [10], 20 mm; with Proteus vulgaris [11] it was 18 mm; in the assay with Fusarium solani [12], 22 mm; in the assay on Curvularia lunata [13] it was 19 mm. Moreover, the zone of inhibition at 200 µg/disc in the assay with Aspergillus niger [14] came out at 21 mm. Also, the MIC against Staphylococcus aureus [15] is 200 µg/mL (≈ 522 µM); with Bacillus subtilis [16], 400 µg/mL (≈ 1040 µM); against Fusarium solani [17] it was 200 µg/mL (≈ 522 µM); in the assay on Curvularia lunata [18] it was 200 µg/mL (≈ 522 µM); in the assay on Aspergillus niger [19] it was 200 µg/mL (≈ 522 µM). Also, the Activity in the assay on A549 [20] and with A549 [21] was 50% each time.

Turning to `Nn1c(CS(=O)(=O)Cc2ccccc2)nnc1-c1ccccc1`, the zone of inhibition at 100 µg/disc turned out to be 22 mm in the assay with Staphylococcus aureus [1]; 23 mm in the assay on Bacillus subtilis [2]; 18 mm in the assay on Klebsiella pneumoniae [3]; 17 mm in the assay with Proteus vulgaris [4]; 19 mm in the assay with Fusarium solani [5]; 22 mm in the assay with Curvularia lunata [6]. Besides, the zone of inhibition at 100 µg/disc with Aspergillus niger [7] worked out at 17 mm. The zone of inhibition at 200 µg/disc came out at 24 mm with Staphylococcus aureus [8]; 26 mm with Bacillus subtilis [9]; 22 mm in the assay on Klebsiella pneumoniae [10]; 22 mm in the assay with Proteus vulgaris [11]; 21 mm in the assay on Fusarium solani [12]; 24 mm in the assay with Curvularia lunata [13]. The zone of inhibition at 200 µg/disc in the assay on Aspergillus niger [14] is 21 mm. In addition, the MIC against Staphylococcus aureus [15] is 400 µg/mL (≈ 1220 µM); in the assay with Bacillus subtilis [16], 400 µg/mL (≈ 1220 µM); with Klebsiella pneumoniae [22], 200 µg/mL (≈ 609 µM); in the assay on Proteus vulgaris [23] it was 200 µg/mL (≈ 609 µM); against Fusarium solani [17], 200 µg/mL (≈ 609 µM); against Curvularia lunata [18] it was 200 µg/mL (≈ 609 µM). In the assay with Aspergillus niger [19], this molecule had an MIC of 400 µg/mL (≈ 1220 µM).

`O=S(=O)(Cc1ccccc1)Cc1nnc(-c2ccccc2)s1`: the zone of inhibition at 100 µg/disc in the assay with Staphylococcus aureus [1] stood at 24 mm; in the assay on Bacillus subtilis [2], 22 mm; in the assay on Klebsiella pneumoniae [3] it was 17 mm; with Proteus vulgaris [4], 16 mm; in the assay on Fusarium solani [5], 18 mm; with Curvularia lunata [6] it was 21 mm. Moreover, the zone of inhibition at 100 µg/disc in the assay with Aspergillus niger [7] was determined as 16 mm. Besides, the zone of inhibition at 200 µg/disc in the assay on Staphylococcus aureus [8] is 29 mm; in the assay with Bacillus subtilis [9], 25 mm; in the assay with Klebsiella pneumoniae [10], 22 mm; with Proteus vulgaris [11], 24 mm; in the assay with Fusarium solani [12], 20 mm; in the assay on Curvularia lunata [13] it was 23 mm. Besides, in the assay on Aspergillus niger [14], the zone of inhibition at 200 µg/disc was determined as 19 mm. In addition, the MIC against Staphylococcus aureus [15] was determined as 200 µg/mL (≈ 605 µM); in the assay with Bacillus subtilis [16], 200 µg/mL (≈ 605 µM); in the assay with Klebsiella pneumoniae [22], 200 µg/mL (≈ 605 µM); in the assay with Proteus vulgaris [23] it was 400 µg/mL (≈ 1210 µM); with Fusarium solani [17], 200 µg/mL (≈ 605 µM); in the assay on Curvularia lunata [18] it was 200 µg/mL (≈ 605 µM). In the assay with Aspergillus niger [19], this molecule showed an MIC of 200 µg/mL (≈ 605 µM).
